The list is not random: actives were taken first. Their share in the collection is about 1.9%.
NadD block = blocks S. aureus nicotinate mononucleotide adenylyltransferase | purified NadD enzyme, colorimetric absorbance read-out | 360,000 tested, 0.78% active | inhibition, % at 20 µM | AID 602399; in the data active means inhibition above about 26%
Rce1 inhib = blocks yeast Ras-converting enzyme; AID 2563; Q03530; calls only; yeast membranes, quenched prenylated peptide cleavage fluorescence; 290,000 tested, 0.27% active;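 active means fall in fluorescence gain of 50% or more versus controls, with final raw signal at or below 3038400; inconclusive means same 50% fall but final raw signal above 3038400; inactive means fall in fluorescence gain under 50%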
TbMetRS inhib = blocks T. brucei methionyl-tRNA synthetase activity; 360,000 tested, 0.4% active; inhibition, % at 11.9 µM; purified T. brucei MetRS, ATP depletion, Kinase-Glo luminescence;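 active means inhibition above a per-plate cutoff of the control wells' mean inhibition plus 3 SD, cut at about 5.5% in these data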
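Material – parasite MetRS enzyme · Medium – HEPES-MgCl2-KCl buffer plus DTT, spermine, BSA, pyrophosphatase · Reagent – ATP, methionine and E. coli bulk tRNA substrates · Times – 15 min enzyme-compound preincubation, 2 h reaction, 10 min detection, 25 °C · Measured by – luminescence of leftover ATP · Evaluation – percent inhibition relative to median high and low control wells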
DSG3 Ab inh = human desmoglein-3 autoantibody binding inhibition | DSG3-coupled beads, scFv-anti-DSG3-GFP binding, flow cytometry; hits give low values | binding (percent of control), % at 10 µM | 310,000 tested, 0.48% active | AID 588358;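 active means binding more than 3 SD below its plate's average and above zero; inconclusive means below that plate limit but binding exactly zero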;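 further: hits lower antibody fragment binding to DSG3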
Target sequence (P32926 whole entry, looked up, the tested form may be a part): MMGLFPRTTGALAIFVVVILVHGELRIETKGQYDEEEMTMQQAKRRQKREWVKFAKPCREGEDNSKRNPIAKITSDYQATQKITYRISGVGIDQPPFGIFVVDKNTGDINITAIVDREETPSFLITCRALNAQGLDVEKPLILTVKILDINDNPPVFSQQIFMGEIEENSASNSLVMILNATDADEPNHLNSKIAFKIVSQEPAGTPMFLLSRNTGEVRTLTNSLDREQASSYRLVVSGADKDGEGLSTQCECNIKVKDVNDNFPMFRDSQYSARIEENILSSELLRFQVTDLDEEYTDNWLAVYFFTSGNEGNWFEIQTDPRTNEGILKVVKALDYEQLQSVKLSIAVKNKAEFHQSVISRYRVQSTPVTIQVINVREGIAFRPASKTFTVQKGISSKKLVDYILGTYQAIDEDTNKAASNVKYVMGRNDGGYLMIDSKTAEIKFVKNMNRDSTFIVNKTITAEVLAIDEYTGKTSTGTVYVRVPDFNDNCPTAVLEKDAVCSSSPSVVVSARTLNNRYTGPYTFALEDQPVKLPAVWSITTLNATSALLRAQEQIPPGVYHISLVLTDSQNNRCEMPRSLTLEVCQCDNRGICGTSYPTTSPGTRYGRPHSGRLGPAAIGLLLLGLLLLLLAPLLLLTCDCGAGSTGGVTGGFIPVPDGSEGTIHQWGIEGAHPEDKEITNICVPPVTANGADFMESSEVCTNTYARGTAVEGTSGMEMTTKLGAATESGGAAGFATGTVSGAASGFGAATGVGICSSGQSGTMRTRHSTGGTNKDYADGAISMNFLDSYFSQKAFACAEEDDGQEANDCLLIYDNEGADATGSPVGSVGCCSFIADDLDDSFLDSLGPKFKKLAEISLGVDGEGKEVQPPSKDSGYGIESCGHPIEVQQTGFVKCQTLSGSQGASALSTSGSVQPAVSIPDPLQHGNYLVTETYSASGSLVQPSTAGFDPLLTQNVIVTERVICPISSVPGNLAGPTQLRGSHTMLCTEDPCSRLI
core dimer inh = blocks dimerization of HCV core protein; TR-FRET GST/Flag-core106 dimerization, 1536-well; inhibition, % at 5 µM; 300,000 tested, 0.33% active; AID 1899;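 active means inhibition above the mean of all tested compounds plus 3 SD, set per screening campaign, cut at about 45% in these data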
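System: GST/Flag-tagged HCV core106 proteins. Incubation: compound-protein-antibody incubation 4 h at 22.5 °C. Technique: HTRF with 340 nm excitation, 617/671 nm emission. Medium: KF-containing HEPES buffer, pH 7.45, DTT, CHAPS, BSA. Read-out: inhibition (%) from 671 over 617 nm ratio. Also added: Eu(K)-anti-GST 90 ng/mL plus XL665-anti-Flag 1 µg/mL.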
Of the large screens only hits and unclear results are named; the others gave an inactive call.

O=C1CN(C(=O)NCC(=O)N2CCCC2)c2ccccc2N1	Rce1 inhib active
CC1CCCC(C)N1C(=O)Cn1cc(/C=C2/C(=O)Nc3ccccc32)c2ccccc21 (configuration not stated)	NadD block 34.0
Cc1cc(C)cc(OCC(=O)NCc2nc(-c3ccccc3)no2)c1	none
CCOc1ccc2nc(SCC(=O)NC3CCCc4ccccc43)sc2c1 (configuration not stated)	DSG3 Ab inh 64
Cc1cccc(NS(=O)(=O)c2ccc(C)c(C(=O)OCC(=O)Nc3cc(C)on3)c2)c1	Rce1 inhib active
Cc1nnc(NCCc2ccccc2)c2ccccc12	none
CS(=O)(=O)Nc1ccccc1C(=O)NCc1ccco1	none
CCn1cc(S(=O)(=O)c2ccc(OC)cc2)c(=O)c2cc(F)c(N3CCN(C)CC3)cc21	Rce1 inhib active (no result: DSG3 Ab inh)
COc1ccc2c(c1)c(CC(=O)NCc1cc([N+](=O)[O-])ccc1O)c(C)n2C(=O)c1ccc(Cl)cc1	NadD block 33
COc1ccc(S(=O)(=O)N2CCC(C(N)=O)(N3CCCCC3)CC2)cc1	none
COc1ccc(/C=C2\C(=O)N(c3c(Cl)cc(Cl)cc3Cl)N=C2NC(=O)c2cccc([N+](=O)[O-])c2)cc1	NadD block 83.7 (no result: Rce1 inhib)
O=C1C=CC(=O)N1c1ccccc1N1C(=O)C=CC1=O	none (no result: Rce1 inhib, core dimer inh)
CC(=O)NCCc1nc2ccccc2n1CCOc1ccccc1	none
Cc1c2c(=O)n(-c3nc4ccccc4s3)nc-2cc(O)n1Cc1ccccc1	NadD block 42 (no result: Rce1 inhib, core dimer inh)
O=C(CSc1nc2sc3c(c2c(=O)n1-c1ccccc1)CCCC3)N/N=C/c1ccccc1C(=O)O	none
COc1cc(/C=C2\C(=O)N(c3ccccc3)N=C2C)ccc1Oc1ccc([N+](=O)[O-])cc1[N+](=O)[O-]	NadD block 36 (no result: Rce1 inhib)
C/C(=N\NC(=O)CNC(=O)C(c1ccccc1)c1ccccc1)c1ccccc1	none
O=c1c2ccccc2n2c(-c3ccc(C(F)(F)F)cc3)nnc2n1Cc1ccccc1	none (no result: DSG3 Ab inh)
COc1cc(C=NCc2ccccc2)ccc1O	none (no result: Rce1 inhib, core dimer inh)
C=CCn1c(SCC(=O)c2ccc(CNC(C)=O)o2)nc2ccccc2c1=O	core dimer inh 49.0
COc1cccc2[nH]c(C(=O)NC(C)c3ccccc3)cc12 (configuration not stated)	Rce1 inhib active
COc1ccccc1CNC(=O)COC(=O)c1ccc(S(=O)(=O)N2CCCCC2)cc1	DSG3 Ab inh 81.0 (no result: Rce1 inhib, core dimer inh)
CCc1ccccc1NC(=O)c1ccoc1C	none
Cc1cc(NC(=O)c2oc3ccccc3c2C)ccc1-n1cnnn1	Rce1 inhib active
COC(=O)c1ccc(C2C(Oc3ccc(OC)cc3)C(=O)N2CCc2ccc(OC)c(OC)c2)cc1 (configuration not stated)	DSG3 Ab inh 72.5
CCC1=Nc2cc(C(=O)NCc3ccco3)ccc2Sc2ccccc21	none
CC(=O)Nc1cccc(OCc2ccc(S(=O)(=O)Cc3ccccc3)cc2)c1	DSG3 Ab inh 58
COC(=O)c1ccc(N(CC(=O)NC2CCCCC2)C(=O)CNC(=O)c2ccco2)cc1	none
CC1=NN(c2ccc(C)cc2C)C(=O)C1C(c1ccccc1O)C1C(=O)N(c2ccc(C)cc2C)N=C1C (configuration not stated)	none
COc1ccccc1-c1nnc(N)s1	Rce1 inhib active
O=C(NCc1cccs1)Nc1cccc(Cl)c1	DSG3 Ab inh 9.4
Cc1csc2nc(=O)c3ccccc3n12	Rce1 inhib active (no result: core dimer inh)
CC(NC(=O)CSc1nc2sc3c(c2c(=O)n1-c1ccccc1)CCCC3)c1ccccc1 (configuration not stated)	NadD block 32.8, DSG3 Ab inh 79.4
O=C(c1ccco1)N1CCN(C(=O)c2cc(-c3ccccn3)nc3ccc(Cl)cc23)CC1	core dimer inh 76.2
O=C(NCCCN1CCCC1=O)c1cc(-c2ccc(F)cc2)nc2ccccc12	none (no result: Rce1 inhib, core dimer inh)
COc1cc(C#Cc2c(-c3cncn3C)n(C)c3ccc(-c4ccc(CN5CCOCC5)cc4)cc23)cc(OC)c1	none (no result: Rce1 inhib, core dimer inh)
CCC(CC)c1nnc(NC(=O)c2c(C)nn(Cc3ccccc3Cl)c2C)s1	DSG3 Ab inh 53.4
CCC1CCCCN1C(=S)NC(=O)c1ccc([N+](=O)[O-])cc1 (configuration not stated)	none
COc1ccccc1N(CC(=O)N/N=C/c1ccc(SC)cc1)S(C)(=O)=O	none
O=C(O)c1cc(N=Nc2c(O)[nH]c3ccc([N+](=O)[O-])cc23)ccc1Cl	none
CCOc1ccc(C(=O)/C=C/Nc2ccc(S(=O)(=O)Nc3cc(C)nc(C)n3)cc2)cc1	none (no result: NadD block, TbMetRS inhib, DSG3 Ab inh)
Cc1cccc(C)c1NC(=O)c1cc(-c2ccccn2)nc2ccccc12	none
COc1ccc(-c2nnc(COc3ccc4ccccc4c3)o2)cc1OC	none
CCC1CCCCN1S(=O)(=O)c1ccc(C(=O)Nc2nnc(-c3cccs3)o2)cc1 (configuration not stated)	NadD block 42 (no result: Rce1 inhib)
COc1cc(-c2noc(CCC(=O)NC3CCCC3)n2)cc(OC)c1OC	none (no result: DSG3 Ab inh)
Nc1cc(-c2ccc(Cl)cc2)nn1S(=O)(=O)c1ccccc1	DSG3 Ab inh 25
Cc1cccc(NC(=S)/N=C(\N)Nc2nc(C)c3ccc(C)cc3n2)c1	core dimer inh 48.4
COc1ccccc1C(=O)N=Nc1c(O)[nH]c2ccc([N+](=O)[O-])cc12	NadD block 32 (no result: Rce1 inhib, core dimer inh)
Cc1cccn2c(CNCCCOc3cccnc3)c(C(=O)N3CCOCC3)nc12	none
COc1ccc(-c2cc(C(=O)NCCCN3CCCC3=O)c3ccccc3n2)cc1	Rce1 inhib active
O=C1OCCN1C(=O)[C@H]1[C@H](c2ccc(Cl)cc2)C(c2ccc(F)cc2)=NN1c1ccc(Br)cc1	none (no result: Rce1 inhib, core dimer inh)
O=C(Cn1cnc2ccccc2c1=O)Nc1nc2ccccc2s1	DSG3 Ab inh 65
CC1(C)Cc2ccccc2-c2nnc(-c3ccco3)n21	none
CCOc1ccc(N2CSC3=C(C#N)C(c4ccco4)CC(=O)N3C2)cc1 (configuration not stated)	core dimer inh 78
Cc1cc(C)c(S(=O)(=O)/N=C2\C=C(NS(=O)(=O)c3ccccc3)C(=O)c3ccccc32)c(C)c1	NadD block 30
COC(=O)Nc1ccc(S(=O)(=O)N2CCCC(C(=O)NCC3CCCO3)C2)cc1 (configuration not stated)	none (no result: Rce1 inhib, core dimer inh)
Cc1c(-c2nnc(-c3ccc(C(F)(F)F)cc3)o2)cnn1-c1ccccc1	none
CNC(=S)NN=C(C)c1ccc(OC)cc1O	none (no result: Rce1 inhib, DSG3 Ab inh, core dimer inh)

Screening data: PubChem BioAssay, several laboratories
